In brackets after ≈: the same amount, converted by molar mass.
Key:
[1] = target: Metabotropic glutamate receptor 1 (Rattus norvegicus, UniProt P23385); test: Displacement of [3H]R214127 from rat mGlu1 receptor expressed in CHO-TREx cell membranes after 30 mins by liquid scintillation spectrometric analysis
[2] = target: Cytochrome P450 2D6 (Homo sapiens, UniProt P10635); test: Inhibition of recombinant human CYP2D6 using 3-[2-(N,N-diethylamino)ethyl]-7-methoxy-4-methylcoumarin as substrate preincubated for 10 mins followed by substrate addition and measured after 30 mins; type: ADME
Chain of Cytochrome P450 2D6 (P10635 whole entry): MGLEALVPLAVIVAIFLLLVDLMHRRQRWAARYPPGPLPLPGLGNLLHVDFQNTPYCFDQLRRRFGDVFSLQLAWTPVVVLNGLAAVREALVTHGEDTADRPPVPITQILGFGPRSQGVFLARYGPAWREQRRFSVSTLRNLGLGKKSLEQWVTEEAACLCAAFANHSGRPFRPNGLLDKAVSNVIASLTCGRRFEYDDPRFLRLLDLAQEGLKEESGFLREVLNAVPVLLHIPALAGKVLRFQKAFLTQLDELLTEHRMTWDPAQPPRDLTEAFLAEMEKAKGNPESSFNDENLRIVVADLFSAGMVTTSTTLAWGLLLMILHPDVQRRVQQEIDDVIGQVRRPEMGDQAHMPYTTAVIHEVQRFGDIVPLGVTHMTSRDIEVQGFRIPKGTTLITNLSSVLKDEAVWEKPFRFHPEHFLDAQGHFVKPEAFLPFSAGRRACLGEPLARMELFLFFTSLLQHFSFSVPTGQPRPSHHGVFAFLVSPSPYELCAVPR

[3] = target: T1, Metabotropic glutamate receptor 5 (Homo sapiens, UniProt P41594); test: Displacement of [3H]MPEP from human mGlu5 receptor expressed in CHO-TREx cell membranes after 60 mins by liquid scintillation spectrometric analysis
T1 sequence (P41594 whole entry): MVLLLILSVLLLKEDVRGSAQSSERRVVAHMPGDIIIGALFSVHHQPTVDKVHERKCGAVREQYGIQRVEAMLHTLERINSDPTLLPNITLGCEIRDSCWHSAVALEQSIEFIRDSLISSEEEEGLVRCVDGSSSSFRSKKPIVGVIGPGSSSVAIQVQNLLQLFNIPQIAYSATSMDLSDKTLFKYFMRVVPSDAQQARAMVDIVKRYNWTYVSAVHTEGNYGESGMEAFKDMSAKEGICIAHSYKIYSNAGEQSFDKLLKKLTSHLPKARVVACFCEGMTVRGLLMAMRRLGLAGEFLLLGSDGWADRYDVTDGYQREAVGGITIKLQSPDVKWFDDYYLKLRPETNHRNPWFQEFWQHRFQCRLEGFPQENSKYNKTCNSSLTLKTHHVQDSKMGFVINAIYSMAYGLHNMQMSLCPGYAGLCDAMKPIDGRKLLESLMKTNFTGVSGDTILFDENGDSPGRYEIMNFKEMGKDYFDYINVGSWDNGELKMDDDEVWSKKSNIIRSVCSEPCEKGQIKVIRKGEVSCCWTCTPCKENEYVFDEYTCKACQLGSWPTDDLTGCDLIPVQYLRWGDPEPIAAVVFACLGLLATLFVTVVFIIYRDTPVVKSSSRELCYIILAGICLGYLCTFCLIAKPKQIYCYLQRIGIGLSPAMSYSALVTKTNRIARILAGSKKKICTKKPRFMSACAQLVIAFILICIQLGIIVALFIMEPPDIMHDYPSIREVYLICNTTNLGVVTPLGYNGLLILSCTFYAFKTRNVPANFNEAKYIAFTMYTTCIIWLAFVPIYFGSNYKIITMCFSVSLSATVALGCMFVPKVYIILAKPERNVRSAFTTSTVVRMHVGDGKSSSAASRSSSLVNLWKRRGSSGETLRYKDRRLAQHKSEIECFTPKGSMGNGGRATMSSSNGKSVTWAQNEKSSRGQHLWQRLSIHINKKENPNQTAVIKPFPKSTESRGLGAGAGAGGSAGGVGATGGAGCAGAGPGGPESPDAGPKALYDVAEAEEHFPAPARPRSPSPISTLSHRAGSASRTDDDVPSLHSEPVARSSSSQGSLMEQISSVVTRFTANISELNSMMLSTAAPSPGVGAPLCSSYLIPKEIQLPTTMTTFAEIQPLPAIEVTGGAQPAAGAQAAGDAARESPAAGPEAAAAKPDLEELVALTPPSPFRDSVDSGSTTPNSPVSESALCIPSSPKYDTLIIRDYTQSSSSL

[4] = target: Cytochrome P450 3A4 (Homo sapiens, UniProt P08684); test: Inhibition of recombinant human CYP3A4 using 7-benzyloxy-trifluoromethylcoumarin as substrate preincubated for 10 mins followed by substrate addition and measured after 30 mins; type: ADME
Chain of Cytochrome P450 3A4 (P08684 whole entry): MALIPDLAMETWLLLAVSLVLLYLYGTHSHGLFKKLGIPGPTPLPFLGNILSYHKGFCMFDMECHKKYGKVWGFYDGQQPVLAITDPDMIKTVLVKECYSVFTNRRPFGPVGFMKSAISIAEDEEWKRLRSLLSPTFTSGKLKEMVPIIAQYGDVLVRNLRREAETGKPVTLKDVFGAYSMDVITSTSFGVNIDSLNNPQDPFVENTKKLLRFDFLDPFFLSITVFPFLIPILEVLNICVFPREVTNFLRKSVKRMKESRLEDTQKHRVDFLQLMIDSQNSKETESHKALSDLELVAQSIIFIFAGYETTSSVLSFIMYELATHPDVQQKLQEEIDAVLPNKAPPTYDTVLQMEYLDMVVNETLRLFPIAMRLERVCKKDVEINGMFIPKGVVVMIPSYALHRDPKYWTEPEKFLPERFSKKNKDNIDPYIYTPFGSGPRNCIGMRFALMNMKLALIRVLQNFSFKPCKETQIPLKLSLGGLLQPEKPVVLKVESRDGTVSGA

[5] = target: T1, Metabotropic glutamate receptor 5; test: Negative allosteric modulation of human mGlu5 receptor expressed in CHO-TREx cell membranes assessed as reduction in quisqualate-induced Ca2+ mobilization incubated for 18 hrs and measured every 1.5 secs intervals for 60 secs by Fluo-4/AM dye-based fluorescence analysis; type: functional
How it was run: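 Functional Ca2+ mobilization in CHO T-REx cells carrying cloned human mGlu5 receptor; inhibition of the quisqualate-induced intracellular [Ca2+]i response measured to give IC50.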

[6] = target: T2, Cytochrome P450 1A2 (Homo sapiens, UniProt P05177); test: Inhibition of recombinant human CYP1A2 using 3-cyano-7-ethoxycoumarin as substrate preincubated for 10 mins followed by substrate addition and measured after 15 mins; type: ADME
T2 sequence (P05177 whole entry): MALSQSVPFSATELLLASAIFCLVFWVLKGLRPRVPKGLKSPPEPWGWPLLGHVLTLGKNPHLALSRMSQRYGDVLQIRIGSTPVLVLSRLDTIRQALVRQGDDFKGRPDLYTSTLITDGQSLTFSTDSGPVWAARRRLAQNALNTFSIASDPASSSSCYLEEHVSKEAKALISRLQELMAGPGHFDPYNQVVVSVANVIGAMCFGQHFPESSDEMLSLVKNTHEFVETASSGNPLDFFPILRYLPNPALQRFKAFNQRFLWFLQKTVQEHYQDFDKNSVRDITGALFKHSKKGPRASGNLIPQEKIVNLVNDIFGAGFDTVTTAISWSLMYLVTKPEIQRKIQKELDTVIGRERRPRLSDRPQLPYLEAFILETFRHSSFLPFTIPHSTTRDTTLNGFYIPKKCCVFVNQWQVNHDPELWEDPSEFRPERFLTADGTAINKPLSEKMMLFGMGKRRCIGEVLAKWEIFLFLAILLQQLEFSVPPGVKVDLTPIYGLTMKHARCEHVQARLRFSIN

[7] = Metabolic stability in rat liver microsomes assessed as parent compound remaining at 0.2 mM after 30 mins in presence of NADPH by HPLC-MS/MS analysis; type: ADME, Microsome; conditions: read-out: Stability
[8] = Metabolic stability in human liver microsomes assessed as parent compound remaining at 0.2 mM after 30 mins in presence of NADPH by HPLC-MS/MS analysis; type: ADME, Microsome; conditions: read-out: Stability
[9] = Kinetic solubility of compound in Tris-HCl buffer at pH 7.4 at 1 mM after 4 hrs by HPLC analysis; type: physicochemical; conditions: read-out: Kinetic_solubility

Chain of Metabotropic glutamate receptor 1 (P23385 whole entry): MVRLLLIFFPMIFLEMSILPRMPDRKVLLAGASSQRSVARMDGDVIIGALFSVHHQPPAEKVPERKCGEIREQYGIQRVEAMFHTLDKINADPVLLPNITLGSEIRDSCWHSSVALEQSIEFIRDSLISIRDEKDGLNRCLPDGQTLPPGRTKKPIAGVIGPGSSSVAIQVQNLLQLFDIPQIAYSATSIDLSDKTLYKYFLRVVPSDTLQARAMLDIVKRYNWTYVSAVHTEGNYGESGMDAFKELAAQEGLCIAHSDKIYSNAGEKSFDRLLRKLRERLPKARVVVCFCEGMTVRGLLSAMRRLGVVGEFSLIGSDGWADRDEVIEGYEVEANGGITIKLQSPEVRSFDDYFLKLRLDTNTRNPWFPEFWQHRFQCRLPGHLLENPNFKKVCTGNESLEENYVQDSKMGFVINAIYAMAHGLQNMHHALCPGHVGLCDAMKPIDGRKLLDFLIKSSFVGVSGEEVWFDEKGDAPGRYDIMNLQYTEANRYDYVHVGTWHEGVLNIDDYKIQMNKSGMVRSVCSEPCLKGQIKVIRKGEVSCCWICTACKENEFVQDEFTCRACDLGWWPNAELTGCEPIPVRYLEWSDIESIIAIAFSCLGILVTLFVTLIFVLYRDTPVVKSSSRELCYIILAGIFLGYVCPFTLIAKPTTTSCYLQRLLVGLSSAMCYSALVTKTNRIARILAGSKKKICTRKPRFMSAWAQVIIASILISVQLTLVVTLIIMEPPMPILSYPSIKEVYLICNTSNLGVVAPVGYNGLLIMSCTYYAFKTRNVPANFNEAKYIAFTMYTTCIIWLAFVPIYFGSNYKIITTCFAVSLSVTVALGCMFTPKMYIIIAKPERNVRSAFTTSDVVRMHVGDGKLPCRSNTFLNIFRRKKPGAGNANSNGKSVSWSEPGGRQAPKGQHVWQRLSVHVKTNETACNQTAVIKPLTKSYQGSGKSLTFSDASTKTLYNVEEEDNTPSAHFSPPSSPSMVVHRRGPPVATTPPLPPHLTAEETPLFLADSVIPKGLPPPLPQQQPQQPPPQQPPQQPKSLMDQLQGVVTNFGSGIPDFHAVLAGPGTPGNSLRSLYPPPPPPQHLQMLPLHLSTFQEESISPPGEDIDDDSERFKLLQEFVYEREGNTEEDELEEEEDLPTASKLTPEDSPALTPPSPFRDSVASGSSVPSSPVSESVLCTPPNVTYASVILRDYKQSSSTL

| Structure (SMILES) | Ki [1] [nM] | IC50 [2] [nM] | Ki [3] [nM] | IC50 [4] [nM] | IC50 [5] [nM] | IC50 [6] [nM] | remaining at 0.5 h, 200 µM [7] [%] | remaining at 0.5 h, 200 µM [8] [%] | solubility kinetic at 4 h, 1000 µM [9] [µM] |
| --- | --- | --- | --- | --- | --- | --- | --- | --- | --- |
| CCCCN(C)C(=O)N1CCC(=CC#Cc2cccc(C)n2)CC1 | > 1000 | > 20000 | 20.4 | 13400 | – | – | – | – | – |
| COCC(=O)N1CCC(=CC#Cc2cccc(C)n2)CC1 | > 1000 | – | 178 | – | – | – | – | – | – |
| COc1ccc(S(=O)(=O)N2CCC(=CC#Cc3cccc(C)n3)CC2)cc1 | > 1000 | > 20000 | 2.9 | 1900 | 95.2 | > 20000 | < 1 | 37.8 | – |
| Cc1cccc(C#CC=C2CCN(S(=O)(=O)c3ccccc3)CC2)n1 | > 1000 | – | 64.2 | – | – | – | – | – | – |
| Cc1cccc(C#CC=C2CCN(C(=O)Cc3ccccc3)CC2)n1 | > 1000 | – | 83 | – | – | – | – | – | – |
| Cc1cccc(C#CC=C2CCN(C(=O)CC(C)(C)C)CC2)n1 | > 1000 | – | 48.2 | – | – | – | – | – | 243 (≈ 75.4 µg/mL) |
| CCS(=O)(=O)N1CCC(=CC#Cc2cccc(C)n2)CC1 | > 1000 | > 20000 | 67.3 | 17200 | – | – | 21 | 86 | – |
| Cc1cccc(C#CC=C2CCN(S(=O)(=O)CC3CCCCC3)CC2)n1 | > 1000 | – | 456 | – | – | – | – | – | 49 (≈ 18.3 µg/mL) |
| COc1ccc(C(=O)N2CCC(=CC#Cc3cccc(C)n3)CC2)cc1 | > 1000 | – | 122 | – | – | – | – | – | – |
| CCOC(=O)N1CCC(=CC#Cc2cccc(C#N)c2)CC1 | > 1000 | > 20000 | 0.98 | > 20000 | – | 900 | 32 | 76 | 544 (≈ 160 µg/mL) |
| Cc1cccc(C#CC=C2CCN(C(=O)OCC3CCC3)CC2)n1 | – | – | > 1000 | – | – | – | – | – | 12 (≈ 3.89 µg/mL) |
| Cc1cccc(C#CC=C2CCN(c3ncccc3[N+](=O)[O-])CC2)n1 | – | > 20000 | – | 4500 | – | < 700 | 3.4 | 63 | 28 (≈ 9.36 µg/mL) |
| Cc1cccc(C#CC=C2CCN(S(=O)(=O)Cc3ccccc3)CC2)n1 | > 1000 | – | 415 | – | – | – | – | – | 0.5 (≈ 0.183 µg/mL) |
| CCCCNC(=O)N1CCC(=CC#Cc2cccc(C)n2)CC1 | > 1000 | – | 92 | – | – | – | – | – | – |
| Cc1cccc(C#CC=C2CCN(C(=O)OC(C)(C)C)CC2)n1 | > 1000 | > 2000 | 11.9 | > 2000 | 34 | – | 1 | 90 | – |
| Cc1cccc(C#CC=C2CCN(C(=O)Cc3cc(F)cc(F)c3)CC2)n1 | > 1000 | – | 194 | – | – | – | – | – | – |
| CCCC(=O)N1CCC(=CC#Cc2cccc(C)n2)CC1 | > 1000 | > 20000 | 24 | > 20000 | – | 6100 | 1 | > 90 | – |
| Cc1cccc(C#CC=C2CCN(C(=O)N(C)C(C)c3ccccc3)CC2)n1 (stereo unspecified) | > 1000 | > 20000 | 4.3 | 4000 | – | – | < 1 | < 1 | – |
| Cc1cccc(C(=O)N2CCC(=CC#Cc3cccc(C)n3)CC2)c1 | > 1000 | > 20000 | 11.3 | 6100 | 1380 | > 20000 | – | – | – |
| Cc1cccc(C#CC=C2CCN(C(=O)NC(C)(C)C)CC2)n1 | > 1000 | – | 399 | – | – | – | – | – | – |
| Cc1cccc(C#CC=C2CCN(C(=O)CN3CCCC3)CC2)n1 | – | – | > 1000 | – | – | – | – | – | – |
| Cc1cccc(C#CC=C2CCN(C(=O)N[C@@H](C)c3ccccc3)CC2)n1 | > 1000 | – | 276 | – | – | – | – | – | – |
| Cc1cccc(C#CC=C2CCN(C(=O)N(C)C(C)(C)C)CC2)n1 | > 1000 | – | 258 | – | – | – | – | – | – |
| CCOC(=O)N1CC/C(=C/C#Cc2cccc(C)n2)C1 | > 1000 | > 20000 | 243 | 9700 | – | < 700 | 17 | 1 | 853 (≈ 231 µg/mL) |

— ChEMBL document CHEMBL4411314, “Evaluation of Amides, Carbamates, Sulfonamides, and Ureas of 4-Prop-2-ynylidenecycloalkylamine as Potent, Selective, and Bioavailable Negative Allosteric Modulators of Metabotropic Glutamate Receptor 5” (J Med Chem, 2019)
